What was measured:
Assay type in all cases: functional
[1] = test system: NCI/ADR-RES; experiment: Antiproliferative activity against human NCI/ADR-RES cells after 48 hrs by sulforhodamine B assay; details: for CC50: read-out: LC50 (the source's name)
How it was run: (§1)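 NCI 60-cell-line panel covering nine cancer types (leukemia, non-small cell lung, colon, CNS, melanoma, ovarian, renal, prostate, breast). Compounds were first tested at a single dose, then in a five-dose screen (series starting 0.01, 0.1 …) if they met NCI threshold criteria. Reported per line: GI50 (molar concentration inhibiting 50% net growth), TGI (total growth inhibition) and LC50 (50% net cell death).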

[2] = test system: SN12C; experiment: Antiproliferative activity against human SN12C cells after 48 hrs by sulforhodamine B assay; details: for CC50: read-out: LC50 (the source's name); how it was run: as §1
[3] = test system: NCI-H460; experiment: Antiproliferative activity against human NCI-H460 cells after 48 hrs by sulforhodamine B assay; details: NCI-H460, 48 h; for CC50: read-out: LC50 (the source's name); how it was run: as §1
[4] = test system: HCT-15; experiment: Antiproliferative activity against human HCT15 cells after 48 hrs by sulforhodamine B assay; details: HCT-15, 48 h; how it was run: as §1
[5] = test system: HOP-92; experiment: Antiproliferative activity against human HOP92 cells after 48 hrs by sulforhodamine B assay; details: HOP-92, 48 h; how it was run: as §1
[6] = test system: CCRF-CEM; experiment: Antiproliferative activity against human CCRF-CEM cells after 48 hrs by sulforhodamine B assay; how it was run: as §1
[7] = test system: TK-10; experiment: Antiproliferative activity against human TK10 cells after 48 hrs by sulforhodamine B assay; details: TK-10, 48 h; for CC50: read-out: LC50 (the source's name)
How it was run: (§2)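 NCI 60-cell-line panel screen: single dose 10 µM first, then 5-dose testing (0.01, 0.1, … molar series). For each line, GI50 is the molar concentration giving 50% inhibition of net cell growth, TGI gives total inhibition of net growth, and LC50 gives 50% net cell death. Method follows the NCI DTP protocol.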

[8] = test system: MDA-MB-231; experiment: Antiproliferative activity against human MDA-MB-231 cells after 48 hrs by sulforhodamine B assay; details: MDA-MB-231, 48 h; for CC50: read-out: LC50 (the source's name); how it was run: as §1
[9] = test system: PC-3; experiment: Antiproliferative activity against human PC3 cells after 48 hrs by sulforhodamine B assay; details: PC-3, 48 h; for CC50: read-out: LC50 (the source's name); how it was run: as §1
[10] = test system: NCI-H23; experiment: Antiproliferative activity against human NCI-H23 cells after 48 hrs by sulforhodamine B assay; details: NCI-H23, 48 h; for CC50: read-out: LC50 (the source's name); how it was run: as §1
[11] = test system: SF-539; experiment: Antiproliferative activity against human SF539 cells after 48 hrs by sulforhodamine B assay; details: SF-539, 48 h; for CC50: read-out: LC50 (the source's name); how it was run: as §1
[12] = test system: HL-60(TB); experiment: Antiproliferative activity against human HL-60(TB) cells after 48 hrs by sulforhodamine B assay; details: HL-60, 48 h; for CC50: read-out: LC50 (the source's name)
How it was run: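 Tested by the National Cancer Institute in its full tumour cell panel covering nine cancer types, including leukemia. Compounds were first screened at a single dose. Those passing the preset inhibition threshold then went to a 5-dose screen. GI50 is the molar concentration giving 50% inhibition of net cell growth; TGI and LC50 were also derived.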

[13] = test system: SK-MEL-5; experiment: Antiproliferative activity against human SK-MEL-5 cells after 48 hrs by sulforhodamine B assay; details: SK-MEL-5, 48 h; for CC50: read-out: LC50 (the source's name); how it was run: as §1
[14] = test system: UACC-257; experiment: Antiproliferative activity against human UACC257 cells after 48 hrs by sulforhodamine B assay; details: UACC-257, 48 h; for CC50: read-out: LC50 (the source's name); how it was run: as §2
[15] = test system: A498; experiment: Antiproliferative activity against human A498 cells after 48 hrs by sulforhodamine B assay; details: A498, 48 h; for CC50: read-out: LC50 (the source's name); how it was run: as §1
[16] = test system: UO-31; experiment: Antiproliferative activity against human UO31 cells after 48 hrs by sulforhodamine B assay; details: UO-31, 48 h; for CC50: read-out: LC50 (the source's name); how it was run: as §2
[17] = test system: LOX IMVI; experiment: Antiproliferative activity against human LOXIMVI cells after 48 hrs by sulforhodamine B assay; how it was run: as §1
[18] = test system: NCI-H522; experiment: Antiproliferative activity against human NCI-H522 cells after 48 hrs by sulforhodamine B assay; details: NCI-H522, 48 h; how it was run: as §1
[19] = test system: 786-0; experiment: Antiproliferative activity against human 786-0 cells after 48 hrs by sulforhodamine B assay; details: 786-0, 48 h; for CC50: read-out: LC50 (the source's name); how it was run: as §1
[20] = test system: SNB-75; experiment: Antiproliferative activity against human SNB75 cells after 48 hrs by sulforhodamine B assay; details: SNB-75, 48 h; how it was run: as §1
[21] = test system: HT-29; experiment: Antiproliferative activity against human HT-29 cells after 48 hrs by sulforhodamine B assay; details: HT-29, 48 h; how it was run: as §1
[22] = test system: RXF 393; experiment: Antiproliferative activity against human RXF393 cells after 48 hrs by sulforhodamine B assay; details: RXF 393, 48 h; for CC50: read-out: LC50 (the source's name); how it was run: as §1
[23] = test system: OVCAR-4; experiment: Antiproliferative activity against human OVCAR4 cells after 48 hrs by sulforhodamine B assay; details: OVCAR-4, 48 h; for CC50: read-out: LC50 (the source's name); how it was run: as §1
[24] = test system: MCF7; experiment: Antiproliferative activity against human MCF7 cells after 48 hrs by sulforhodamine B assay; details: MCF7, 48 h; for CC50: read-out: LC50 (the source's name); how it was run: as §1
[25] = test system: MOLT-4; experiment: Antiproliferative activity against human MOLT4 cells after 48 hrs by sulforhodamine B assay; details: MOLT-4, 48 h; for CC50: read-out: LC50 (the source's name); how it was run: as §1
[26] = test system: OVCAR-5; experiment: Antiproliferative activity against human OVCAR5 cells after 48 hrs by sulforhodamine B assay; details: OVCAR-5, 48 h; for CC50: read-out: LC50 (the source's name); how it was run: as §1
[27] = test system: MDA-MB-435; experiment: Antiproliferative activity against human MDA-MB-435 cells after 48 hrs by sulforhodamine B assay; details: MDA-MB-435, 48 h; for CC50: read-out: LC50 (the source's name); how it was run: as §1

Nc1ccc2c(c1)c(N)nn2C(=O)Nc1ccc(Cc2ccccc2)cc1
GI50 [1]: 17.4 µM
TGI [1]: 75.1 µM
CC50 [1]: > 100 µM
GI50 [2]: 13.4 µM
TGI [2]: 30.9 µM
CC50 [2]: 71.1 µM
GI50 [3]: 4.64 µM
TGI [3]: 23.8 µM
CC50 [3]: > 100 µM
GI50 [4]: 2.75 µM
LC50 (concentration causing 50% net cell death) [4]: 50.5 µM
TGI [4]: 14.2 µM
GI50 [5]: 10.4 µM
LC50 [5]: 57.4 µM
TGI [5]: 24.4 µM
GI50 [6]: 2.07 µM
LC50 (concentration causing 50% net cell death) [6]: > 100 µM
TGI [6]: 18.8 µM
GI50 [7]: 19.4 µM
TGI [7]: 46 µM
CC50 [7]: > 100 µM
GI50 [8]: 7.74 µM
TGI [8]: 22.7 µM
CC50 [8]: 54.3 µM
GI50 [9]: 4.33 µM
TGI [9]: 24 µM
CC50 [9]: 87 µM
GI50 [10]: 16.9 µM
TGI [10]: 39.5 µM
CC50 [10]: 92.4 µM
GI50 [11]: 8.7 µM
TGI [11]: 22.1 µM
CC50 [11]: 51.8 µM
GI50 [12]: 3.46 µM
TGI [12]: 17.2 µM
CC50 [12]: 72.2 µM
GI50 [13]: 6.52 µM
TGI [13]: 19.8 µM
CC50 [13]: 46.4 µM
GI50 [14]: 14.5 µM
TGI [14]: 29.7 µM
CC50 [14]: 60.8 µM
GI50 [15]: 14.4 µM
TGI [15]: 28.4 µM
CC50 [15]: 56.1 µM
GI50 [16]: 4.72 µM
TGI [16]: 32.6 µM
CC50 [16]: > 100 µM
GI50 [17]: 3.38 µM
LC50 (concentration causing 50% net cell death) [17]: 46.7 µM
TGI [17]: 16 µM
GI50 [18]: 14.7 µM
LC50 (concentration causing 50% net cell death) [18]: > 100 µM
TGI [18]: 39.6 µM
GI50 [19]: 12.4 µM
TGI [19]: 25.9 µM
CC50 [19]: 54.3 µM
GI50 [20]: 17.4 µM
LC50 (concentration causing 50% net cell death) [20]: 57.1 µM
TGI [20]: 31.5 µM
GI50 [21]: 4.51 µM
LC50 (concentration giving 50% net cell death) [21]: 46 µM
TGI [21]: 17.2 µM
GI50 [22]: 21.4 µM
TGI [22]: 43.9 µM
CC50 [22]: 90.1 µM
GI50 [23]: 8.29 µM
TGI [23]: 24.1 µM
CC50 [23]: 63.2 µM
GI50 [24]: 6.92 µM
TGI [24]: 26.5 µM
CC50 [24]: 85.4 µM
GI50 [25]: 4.48 µM
TGI [25]: 24.3 µM
CC50 [25]: > 100 µM
GI50 [26]: 22.6 µM
TGI [26]: 60.5 µM
CC50 [26]: > 100 µM
GI50 [27]: 7.36 µM
TGI [27]: 23.8 µM
CC50 [27]: 65.5 µM

Nc1nn(C(=O)Nc2ccc(Cc3ccccc3)cc2)c2ccc(Cl)cc12
GI50 [1]: 11 µM
TGI [1]: 39.1 µM
CC50 [1]: > 100 µM
GI50 [2]: 14.6 µM
TGI [2]: 42.9 µM
CC50 [2]: > 100 µM
GI50 [3]: 0.0645 µM
TGI [3]: 14.7 µM
CC50 [3]: 60.6 µM
GI50 [4]: 0.0458 µM
LC50 (concentration causing 50% net cell death) [4]: > 100 µM
TGI [4]: > 100 µM
GI50 [5]: 10.7 µM
LC50 [5]: > 100 µM
TGI [5]: 33.7 µM
GI50 [6]: 1.23 µM
LC50 (concentration causing 50% net cell death) [6]: > 100 µM
TGI [6]: 34.4 µM
GI50 [7]: 15.6 µM
TGI [7]: 38.7 µM
CC50 [7]: 96.3 µM
GI50 [8]: 5.33 µM
TGI [8]: 37.6 µM
CC50 [8]: > 100 µM
GI50 [9]: 2.9 µM
TGI [9]: 44.3 µM
CC50 [9]: > 100 µM
GI50 [10]: 5.34 µM
TGI [10]: 68.4 µM
CC50 [10]: > 100 µM
GI50 [11]: 1.51 µM
TGI [11]: 11.5 µM
CC50 [11]: 38.8 µM
GI50 [12]: 2.62 µM
TGI [12]: 42.1 µM
CC50 [12]: > 100 µM
GI50 [13]: 0.283 µM
TGI [13]: 21.1 µM
CC50 [13]: 80.2 µM
GI50 [14]: 4.92 µM
TGI [14]: > 100 µM
CC50 [14]: > 100 µM
GI50 [15]: 16.1 µM
TGI [15]: 60.7 µM
CC50 [15]: > 100 µM
GI50 [16]: 3.12 µM
TGI [16]: 84.5 µM
CC50 [16]: > 100 µM
GI50 [17]: 0.0503 µM
LC50 (concentration causing 50% net cell death) [17]: 53.2 µM
TGI [17]: 18.4 µM
GI50 [18]: 15.6 µM
LC50 (concentration causing 50% net cell death) [18]: > 100 µM
TGI [18]: > 100 µM
GI50 [19]: 3.92 µM
TGI [19]: 28.2 µM
CC50 [19]: 94.4 µM
GI50 [20]: 14 µM
LC50 (concentration causing 50% net cell death) [20]: 74.5 µM
TGI [20]: 32.3 µM
GI50 [21]: 1.15 µM
LC50 (concentration giving 50% net cell death) [21]: 79.1 µM
TGI [21]: 24 µM
GI50 [22]: 13.5 µM
TGI [22]: 31.5 µM
CC50 [22]: 73.4 µM
GI50 [23]: 5.73 µM
TGI [23]: 34.3 µM
CC50 [23]: > 100 µM
GI50 [24]: 0.395 µM
TGI [24]: 18.8 µM
CC50 [24]: 84 µM
GI50 [25]: 2.41 µM
TGI [25]: 55.3 µM
CC50 [25]: > 100 µM
GI50 [26]: 18.8 µM
TGI [26]: > 100 µM
CC50 [26]: > 100 µM
GI50 [27]: 0.0813 µM
TGI [27]: > 100 µM
CC50 [27]: > 100 µM
